Assay results as given in ChEMBL document CHEMBL1629604, “Targeting type III secretion in Yersinia pestis” (Antimicrob Agents Chemother, 2009).
Calls of active or inactive are those of the source. The calls are words filed in the database; no cut-off is given here.

Tests used:
[1] = test system: Yersinia pestis; assay: Toxicity in Yersinia pestis JG153 assessed as growth inhibition at 60 uM measured 6 mins intervals for 24 hrs; assay type: organism-based
[2] = test system: Yersinia pestis; assay: (§1) Inhibition of T3SS-mediated YopM secretion in Yersinia pestis JG401 after 2 hrs by Western blotting
[3] = test system: HeLa; assay: Inhibition pCD1 positive Yersinia pestis JG153 T3SS-mediated morphological changes in human HeLa cells after 3 hrs; assay type: cell-based
[4] = test system: Yersinia pestis; assay: (§2) Inhibition of T3SS-mediated YopH secretion in Yersinia pestis JG401 after 2 hrs by Western blotting
[5] = test system: Yersinia pestis; assay: (§3) Inhibition of T3SS-mediated YopD secretion in Yersinia pestis JG401 after 2 hrs by Western blotting
[6] = test system: HeLa; assay: Cytotoxicity against human HeLa cells assessed as cell rounding up to 60 uM after 3 hrs; assay type: cell-based
Outline: (§4)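 HeLa monolayers seeded 1 day before at 1×10^5 cells/well in DMEM with 3% heat-inactivated FBS. Compound applied, cells incubated 37°C for 3 h. Monolayer disruption scored by microscopy as rounding and as percentage of cells detached from the plate.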

[7] = test system: HeLa; assay: Cytotoxicity against human HeLa cells assessed as cell detachment up to 60 uM after 3 hrs; assay type: cell-based; outline: as §4
[8] = test system: HeLa; assay: Cytotoxicity against human HeLa cells assessed as LDH release up to 60 uM after 3 hrs; assay type: cell-based
Outline: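 HeLa cells seeded 1 day before in DMEM with 3% heat-inactivated FBS, then exposed to compound up to 60 μM at 37°C for 2–3 h. LDH in supernatant measured by kit. 0.1% Triton X-100 lysis gave the maximum and untreated cells the baseline; % cytotoxicity was calculated relative to both. Mean of three independent assays.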

[9] = test system: Yersinia pestis; assay: Inhibition of translocation of YopE::Bla fusion from pMM85 expressing Yersinia pestis JG153 to human HeLa cells at 80 uM after 3 hrs by fluorescence microscopic analysis; assay type: functional, organism-based
[10] = test system: Escherichia coli; assay: Inhibition of T3SS-mediated Tir secretion in enteropathogenic Escherichia coli KC14 harboring pKC17 at after 2 hrs by Western blotting
[11] = test system: Yersinia pestis; assay: Inhibition of T3SS-mediated YopD secretion in Yersinia pestis JG401 at up to 60 uM after 2 hrs by Western blotting
[12] = test system: Yersinia pestis; assay: Inhibition of T3SS-mediated YopD secretion in Yersinia pestis JG401 at 15 uM after 2 hrs by Western blotting
[13] = test system: Yersinia pestis; assay: Inhibition of T3SS-mediated YopM secretion in Yersinia pestis JG401 t up to 60 uM after 2 hrs by Western blotting
[14] = as §1
[15] = as §2
[16] = as §3
[17] = test system: Yersinia pestis; assay: Inhibition of translocation of YopE::Bla fusion from pMM85 expressing Yersinia pestis JG153 to human HeLa cells at 40 uM after 3 hrs by fluorescence microscopic analysis; assay type: functional

SMILES | Activity [1] | inhibition [2] | inhibition [3] | inhibition [4] | inhibition [5] | Activity [6] | Activity [7] | Activity [8] | inhibition [9] | further results
O=C(N/N=C/c1cc(Br)cc(Br)c1O)c1ccc([N+](=O)[O-])cc1 | Toxic |  |  |  |  |  |  |  |  | 
Cc1ccc(-c2nn(-c3ccccc3)cc2C2CC(c3cccs3)=NN2C(=O)CCCC(=O)O)cc1 (stereo unspecified) | Non-toxic | Dose-dependent effect | Dose-dependent effect | Dose-dependent effect | Dose-dependent effect | Non-toxic | Non-toxic | Non-toxic | inactive | INCC50 [10]: inactive
Cc1ccc(CSc2nc(C(=O)O)ccc2C#N)cc1 | Non-toxic | Dose-dependent effect | Dose-dependent effect | Dose-dependent effect | Dose-dependent effect | Non-toxic | Non-toxic | Non-toxic | inactive | inhibition ([10]; concentration not given here): 96%
O=C(Nc1cccc(C2=NCCN2)c1)Nc1cccc(C2=NCCN2)c1 |  | Dose-dependent effect | Dose-dependent effect | Dose-dependent effect | Dose-dependent effect |  |  |  | Active | inhibition [11]: inactive; inhibition [12]: 50%; inhibition [13]: inactive; inhibition ([10]; concentration not given here): 81%
O=C(Nc1cccc(C2=NCCN2)c1)Nc1cccc(C2=NCCN2)c1 [IMIDOCARB] | Non-toxic |  |  |  |  | Non-toxic | Non-toxic | Non-toxic |  | 
Cc1cc(O)ccc1Sc1ccc(O)cc1C | Non-toxic | Dose-dependent effect |  | Dose-dependent effect | Dose-dependent effect | Toxic | Toxic | Toxic |  | IC50 [14]: 10 µM; IC50 [15]: 10 µM; IC50 [16]: 10 µM; inhibition [10]: inactive
O=C(Nc1cccc(C2=NCCN2)c1)Nc1cccc(C2=NCCN2)c1 [IMIDOCARB DIPROPIONATE] |  |  |  |  |  |  |  |  |  | inhibition at 40 µM [17]: 50%
